Sampled rows, rich in hits. Any-hit rate of the full collection: about 1.9%.
PLC-gamma1 inh = blocks human PLC-gamma1 enzyme activity; purified PLC-gamma1, fluorogenic substrate, fluorescence; inhibition, % at 12.2 µM; actives 0.84% (n = 370,000)
procasp3 activ = activators of human procaspase-3; recombinant procaspase-3 D3A, Ac-DEVD-pNA absorbance 405 nm; activation, % at 8.5 µM; actives 0.11% (n = 330,000); AID 463141;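 active = activation above the mean of all tested compounds plus 3 SD, cut at about 21% in these data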;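 also: 0% = DMSO alone and 100% = DMSO wells spiked with extra 5 µM PC-3 D3A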
Target sequence (P42574 whole entry D9A/D28A/D175A): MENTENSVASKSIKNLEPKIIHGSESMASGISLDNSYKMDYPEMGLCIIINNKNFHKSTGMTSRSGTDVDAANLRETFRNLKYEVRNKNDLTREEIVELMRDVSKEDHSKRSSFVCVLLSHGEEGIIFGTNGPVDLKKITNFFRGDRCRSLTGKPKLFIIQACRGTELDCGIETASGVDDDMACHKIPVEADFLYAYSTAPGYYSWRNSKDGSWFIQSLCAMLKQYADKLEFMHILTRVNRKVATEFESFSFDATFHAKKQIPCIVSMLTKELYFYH
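Assay system – Procaspase-3 D3A mutant, all three cleavage aspartates alanine · Controls – DMSO-only low control, 5 µM PC-3 D3A high control · Schedule – 1 h compound preincubation, 2 h substrate hydrolysis at 25 °C · Signal – 405 nm absorbance of p-nitroaniline, reads at 0 and 120 min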
HGIII-sPLA2 inh = Blocks human group III sPLA2 activity; actives 0.56% (n = 370,000); Q9NZ20; AID 743126; inhibition, % at 12.2 µM; QFRET BODIPY PC-A2 liposome hydrolysis, fluorescence;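 active = inhibition above mean plus 3 SD of compounds lying within the high and low control bounds, cut at about 19% in these data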;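 also: 0% = median of test compound wells and 100% = no enzyme DMSO wells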
procasp7 counter = counter-screen: procaspase-7 (human) activation; recombinant procaspase-7, Ac-DEVD-pNA absorbance 405 nm; D23A/D198A/D206A triple mutant, cannot self-cleave; scale: DMSO 0, 5 µM enzyme 100; P55210; activation, % at 8.5 µM; actives 0.093% (n = 330,000); AID 463210;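 active = percent activation above the screen-wide mean plus 3 SD, cut at about 25% in these data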
Target sequence (P55210 whole entry D23A/D198A/D206A): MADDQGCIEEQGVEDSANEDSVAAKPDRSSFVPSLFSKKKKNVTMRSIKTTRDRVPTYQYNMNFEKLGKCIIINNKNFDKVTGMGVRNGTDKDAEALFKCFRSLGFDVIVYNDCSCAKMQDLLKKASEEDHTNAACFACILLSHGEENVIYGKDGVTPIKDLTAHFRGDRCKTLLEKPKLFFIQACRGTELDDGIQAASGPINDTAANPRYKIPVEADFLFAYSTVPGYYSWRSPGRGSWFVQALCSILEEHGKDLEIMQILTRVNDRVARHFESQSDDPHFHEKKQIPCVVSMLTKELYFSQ
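buffer or medium = Zinc-free HEPES/NaCl buffer, pH 7.4 | material = Procaspase-7 triple mutant (PC-7 D3A) | input = 2 µM procaspase-7 mutant as dispensed | signal = Epi-absorbance of released pNA at 405 nm, two timepoints | timing = 1 h preincubation, 2 h reaction | replicates = singlicate compound testing | evaluation = % activation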
Arr AP2 block = human beta-arrestin and AP2 interaction inhibition; AID 504490; FITC-arrestin peptide / GST-AP2 beads, flow cytometry; AP2 beta2 appendage carries R879A mutation; actives 0.31% (n = 340,000); inhibition, % at 10 µM;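 active = inhibition above a set limit, near 3 SD of compounds lacking own fluorescence, cut at about 54% in these data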;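 also: plate controls were DMSO wells for no effect and 5 µM unlabelled arrestin peptide for full effect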
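system = GST-tagged AP2 beta2-adaptin appendage (R879A) on 4 µm glutathione beads | reagent = FITC-labelled arrestin peptide probe, 50 nM final | schedule = compound with beads 12 min RT, then probe 1 h RT | signal = HyperCyt-sampled flow cytometry, FL1 channel, ex 488/em 535 nm | read-out = percent response from loss of bead-bound FITC fluorescence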
PLCb3 inh = blocks human PLC-beta3 enzyme activity. Q01970. Purified PLC-beta3, fluorogenic substrate, fluorescence. inhibition, % at 12.2 µM. actives 0.18% (n = 370,000); in the data active = inhibition above about 11%;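 also: 0% = median of compound wells on plate and 100% = full blocker control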
PLCgamma1 ctr = PLC-gamma1 inhibition, counter-screen for PLC-beta3 hits | shares compounds with PLC-gamma1 inh | actives 3.1% (n = 3,300) | AID 743258 | purified PLC-gamma1, fluorogenic substrate, fluorescence | inhibition, % at 12.3 µM
PLCbeta3 conf = confirmation of human PLC-beta3 inhibitors; AID 743261; purified PLC-beta3, fluorogenic substrate fluorescence; shares compounds with PLC-gamma1 inh; inhibition, % at 12.3 µM; actives 1% (n = 3,300); in the data active = inhibition above about 11%
An asterisk follows results filed as active; nt = not tested or not shown. Rule as the data show it, unless noted: active = inhibition above about 9.5%; inactive = the rest.

SMILES | PLC-gamma1 inh | procasp3 activ | HGIII-sPLA2 inh | procasp7 counter | Arr AP2 block | PLCb3 inh | PLCgamma1 ctr | PLCbeta3 conf
CCOC(=O)C(NC(=O)c1ccccc1F)(Nc1cc(C)on1)C(F)(F)F (stereo not given) | 5 | 6 | 0 | -5 | 1 | 12* | -2 | -2
C/C(=N\Nc1nc(-c2cc(C)ccc2C)cs1)c1cc2ccccc2oc1=O | 10* | -5 | -4 | -12 | 6 | 4 | -19 | -20
COc1ccc(CCNC(=O)C2CC(=O)N(C3CCCCC3)C2)cc1OC (stereo not given) | 11* | 1 | -6 | -4 | -10 | -2 | -1 | 0
CN1C[C@]2(C=C3CCCCC3n3c(=O)n(-c4ccccc4)c(=O)n32)N(C(=O)OCc2ccccc2)C1=NC(=O)c1ccccc1 (stereo not given in full) | 3 | nt | -4 | nt | nt | 3 | nt | nt
COC(=O)C1CN(C2CCCC2)CCS(=O)(=O)N1Cc1ccc(C(F)(F)F)cc1 (stereo not given) | -1 | nt | -4 | nt | nt | 3 | nt | nt
FC(F)(F)C1=CC(c2ccc(Cl)cc2)=NCCN1 | 11* | -4 | 5 | -2 | -7 | 4 | 7 | 6
N#Cc1ccc(-c2nc3c4ccccc4ccn3c2Cc2cccc(Cl)c2)cc1 | -32 | nt | -7 | nt | nt | -45 | nt | nt
Cc1c(C(=O)NCCCN2CCOCC2)oc2c1C1(CCC2)SCCS1 | 3 | -9 | -3 | 9 | 18 | 0 | nt | nt
Cc1ccc(CNS(=O)(=O)c2ccc([N+](=O)[O-])cc2)cc1 | 12* | 4 | -14 | 0 | 14 | -3 | 4 | 3
CC(C)N1CCC(N2CCN(CCCc3ccccc3)CC2CCO)CC1 (stereo not given) | 1 | 6 | 7 | 3 | -4 | 2 | nt | nt
O=C(COc1ccc(Cl)cc1Cl)NNC(=S)NC(=O)c1ccco1 | 3 | -9 | -6 | -4 | 19 | -17 | nt | nt
COc1ccc(-c2cc(CNC(=O)CN3CCN(C)CC3)on2)cc1 | 9.5* | -3 | 8 | 15 | 6 | -369 | -7 | -2
O=C(Cc1ccccc1)Nn1c(-c2ccccc2)nc2ccccc2c1=O | 0 | -2 | 15 | -7 | -1 | 5 | nt | nt
CCOC(=O)c1c(C)n(C)c2cc(Br)c(OC)cc12 | 4 | -6 | 0 | 8 | 3 | -1 | nt | nt
CC(SC(=S)N1CCOCC1)C(=O)O (stereo not given) | 12* | -3 | 2 | -4 | 20 | 2 | -5 | -3
CNC(=S)N(Cc1ccc(OC)cc1)C1CC(=O)N(c2ccc(Cl)cc2)C1=O (stereo not given) | 9.6* | 2 | -43 | 5 | 2 | 3 | 8 | 8
Cc1c(-c2ccccc2)nc2ccccc2c1C(=O)NCc1cccs1 | 4 | -1 | -5 | 1 | 11 | 14* | -3 | -2
COc1cccc(CNC(=O)C2CCN(Cc3cnn(-c4ccccc4)c3-n3cccc3)CC2)c1 | 9.7* | -2 | -17 | -1 | -2 | 5 | 2 | -1
COc1cc2c(cc1OC)C(c1cc(Br)ccc1O)N(C(C)=O)CC2 (stereo not given) | -3 | -4 | 13 | 11 | -14 | -3 | nt | nt
CCOC(=O)[C@@]12CN(C(=O)OC(C)(C)C)CC=C1N(Cc1ccc(OC)cc1)C(=O)[C@H]2CC(=O)N1CCCC1 | -1 | nt | 19 | nt | nt | -2 | nt | nt
COc1ccc(Cl)c(OC)c1C(=O)NC(=O)Nc1nc(C)nc(C)n1 | 5 | -9 | 7 | -11 | 8 | -6 | nt | nt
COC(=O)N1CCCCC1c1cc(C(=O)NCc2cccnc2)no1 (stereo not given) | -1 | nt | -4 | nt | nt | -1 | nt | nt
CC(C)COC(=O)Nc1ccc(C(=O)O)cc1 | 3 | -2 | 5 | -12 | 4 | 13* | 4 | 5
CC(=O)NCCNC(=O)C1Cc2c(-c3cccc(NC(C)=O)c3)ccnc2O1 (stereo not given) | 3 | nt | 7 | nt | nt | 4 | nt | nt
O=C(O)CSc1nc2sc3c(c2c(=O)n1-c1ccccc1)CCC3 | -1 | -4 | 2 | -3 | 5 | -3 | nt | nt
O=C(c1ccc([N+](=O)[O-])cc1[N+](=O)[O-])N1CCc2ccccc21 | 4 | 0 | 3 | 2 | 8 | -1 | nt | nt
Cc1ccc(-c2nnc(Nc3ccc(CC(N)=O)cc3)c3ccccc23)cc1S(N)(=O)=O | -51 | 3 | 15 | 5 | 7 | -75 | nt | nt
CCCCCCCCS(=O)C1CCS(=O)(=O)C1 (stereo not given) | -3 | -1 | 7 | 0 | -14 | -1 | nt | nt
O=C(CN1C(=O)/C(=C/c2ccco2)SC1=S)Nc1ccc(C(=O)O)c(O)c1 | 58* | -5 | -17 | -23 | 3 | -13 | 40* | -13
O=C(Nc1ccc(F)cc1)Nc1c(-c2ccc(C(F)(F)F)cc2)nc2ncccn12 | -25 | nt | 8 | nt | nt | -36 | nt | nt

High-throughput results from PubChem BioAssay.
